Measurements from ChEMBL document CHEMBL2321753, “Synthesis and biological evaluation of radioiodinated quinacrine-based derivatives for SPECT imaging of Aβ plaques” (Eur J Med Chem, 2013).
Blank lines part the entries; values can stand above or below the compound they belong to. The source made the active and inactive calls. No cut-off for these calls is given here.

What was measured:
Mus musculus [1] = species: Mus musculus; test: Binding affinity to amyloid beta plaques in wild type mouse brain at 100 uM after 3 to 10 hrs using Thioflavin S staining by fluorescence microscopy; type: tissue-based
In short: (§1)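 Brains of female Tg2576 mice (32 months) or wild-type controls (30 months) removed after decapitation and frozen in powdered dry ice. 10 µm sections incubated with compound (100 µM) for 3–10 h, then washed twice for 5 min in 50% EtOH or 50% DMSO. Fluorescence imaged with a GFP filter set (ex 470 nm, em >535 nm). Adjacent sections stained with thioflavin S to confirm plaques.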

Mus musculus [2] = species: Mus musculus; test: Binding affinity to amyloid beta plaques in Tg2576 transgenic mouse brain at 100 uM after 3 to 10 hrs using Thioflavin S staining by fluorescence microscopy; type: tissue-based; in short: as §1
[3] = molecular target: Amyloid-beta precursor protein (Homo sapiens, UniProt P05067); test: Displacement of [125I]IMPY from amyloid beta (1 to 42) (unknown origin) after 3 hrs by gamma counting
Sequence of Amyloid-beta precursor protein (P05067 whole entry): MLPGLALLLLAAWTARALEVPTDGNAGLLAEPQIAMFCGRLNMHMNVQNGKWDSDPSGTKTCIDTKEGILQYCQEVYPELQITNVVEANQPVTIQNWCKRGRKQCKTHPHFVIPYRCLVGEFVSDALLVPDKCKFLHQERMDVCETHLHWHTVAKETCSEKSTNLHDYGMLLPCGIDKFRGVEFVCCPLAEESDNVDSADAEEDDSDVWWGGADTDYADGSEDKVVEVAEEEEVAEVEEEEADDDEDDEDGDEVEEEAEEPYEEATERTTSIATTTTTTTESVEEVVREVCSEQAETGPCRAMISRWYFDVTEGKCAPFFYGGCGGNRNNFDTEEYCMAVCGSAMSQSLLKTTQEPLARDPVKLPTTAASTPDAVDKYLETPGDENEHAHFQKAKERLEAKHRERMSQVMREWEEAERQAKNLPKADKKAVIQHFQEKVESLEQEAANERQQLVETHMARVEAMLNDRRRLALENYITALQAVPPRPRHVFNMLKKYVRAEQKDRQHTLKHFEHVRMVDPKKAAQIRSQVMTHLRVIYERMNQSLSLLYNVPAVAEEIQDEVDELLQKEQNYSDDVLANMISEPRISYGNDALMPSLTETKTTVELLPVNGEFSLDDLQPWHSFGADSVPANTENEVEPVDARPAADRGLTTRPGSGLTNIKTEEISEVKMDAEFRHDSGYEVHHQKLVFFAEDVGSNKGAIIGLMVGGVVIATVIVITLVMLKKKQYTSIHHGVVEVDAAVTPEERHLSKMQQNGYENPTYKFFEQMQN
In short: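 Filtered through GF/B filters and bound radioactivity gamma-counted. IC50 from displacement curves of three independent experiments; Ki calculated with the Cheng–Prusoff equation.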

Brain [4] = test: Ratio of drug level in brain after 2 mins to brain after 60 mins in ddY mouse brain at 0.1 to 0.4 uCi, iv; type: ADME, organism-based; conditions: in vivo
In short: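 ddY mice (5 weeks, 22–25 g) given [125I]ligand (0.1–0.4 µCi) iv in PBS/DMSO. Brain radioactivity (% dose/g) measured by gamma counting at 2 and 60 min, and the 2 min/60 min ratio taken as a washout index.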

Heart [5] = test: Biodistribution in ddY mouse heart at 0.1 to 0.4 uCi, iv after 60 mins by gamma counting; type: ADME, organism-based; conditions: in vivo, 1 h
In short: (§2)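 [125I]ligand (0.1–0.4 µCi) in 100 µL PBS (pH 7.4) containing 30 µL DMSO, injected into the tail vein of ddY mice (5 weeks, 22–25 g). Mice sacrificed at 2, 10, 30 and 60 min. Organs removed, weighed and gamma-counted. Values are % injected dose per gram, except stomach as % dose per organ. Mean (SD) of 3–6 mice per time point.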

Pancreas [6] = test: Biodistribution in ddY mouse pancreas at 0.1 to 0.4 uCi, iv after 60 mins by gamma counting; type: ADME, organism-based; conditions: in vivo, 1 h; in short: as §2
Stomach [7] = test: Biodistribution in ddY mouse stomach assessed per organ at 0.1 to 0.4 uCi, iv after 60 mins by gamma counting; type: ADME, organism-based; conditions: in vivo, 1 h; in short: as §2
Lung [8] = test: Biodistribution in ddY mouse lung at 0.1 to 0.4 uCi, iv after 60 mins by gamma counting; type: ADME, organism-based; conditions: in vivo, 1 h; in short: as §2
Spleen [9] = test: Biodistribution in ddY mouse spleen at 0.1 to 0.4 uCi, iv after 60 mins by gamma counting; type: ADME, organism-based; conditions: in vivo, 1 h; in short: as §2
Intestine [10] = test: Biodistribution in ddY mouse intestine at 0.1 to 0.4 uCi, iv after 60 mins by gamma counting; type: ADME, organism-based; conditions: in vivo, 1 h; in short: as §2
Kidney [11] = test: Biodistribution in ddY mouse kidney at 0.1 to 0.4 uCi, iv after 60 mins by gamma counting; type: ADME, organism-based; conditions: in vivo, 1 h; in short: as §2
Liver [12] = test: Biodistribution in ddY mouse liver at 0.1 to 0.4 uCi, iv after 60 mins by gamma counting; type: ADME, organism-based; conditions: in vivo, 1 h; in short: as §2
Brain [13] = test: Biodistribution in ddY mouse brain at 0.1 to 0.4 uCi, iv after 60 mins by gamma counting; type: ADME, organism-based; conditions: in vivo, 1 h; in short: as §2
Blood [14] = test: Biodistribution in ddY mouse blood at 0.1 to 0.4 uCi, iv after 60 mins by gamma counting; type: ADME, organism-based; conditions: in vivo, 1 h; in short: as §2
Heart [15] = test: Biodistribution in ddY mouse heart at 0.1 to 0.4 uCi, iv after 30 mins by gamma counting; type: ADME, organism-based; conditions: in vivo, 0.5 h; in short: as §2
Pancreas [16] = test: Biodistribution in ddY mouse pancreas at 0.1 to 0.4 uCi, iv after 30 mins by gamma counting; type: ADME, organism-based; conditions: in vivo, 0.5 h; in short: as §2
Stomach [17] = test: Biodistribution in ddY mouse stomach assessed per organ at 0.1 to 0.4 uCi, iv after 30 mins by gamma counting; type: ADME, organism-based; conditions: in vivo, 0.5 h; in short: as §2
Lung [18] = test: Biodistribution in ddY mouse lung at 0.1 to 0.4 uCi, iv after 30 mins by gamma counting; type: ADME, organism-based; conditions: in vivo, 0.5 h; in short: as §2
Spleen [19] = test: Biodistribution in ddY mouse spleen at 0.1 to 0.4 uCi, iv after 30 mins by gamma counting; type: ADME, organism-based; conditions: in vivo, 0.5 h; in short: as §2
Intestine [20] = test: Biodistribution in ddY mouse intestine at 0.1 to 0.4 uCi, iv after 30 mins by gamma counting; type: ADME, organism-based; conditions: in vivo, 0.5 h; in short: as §2
Kidney [21] = test: Biodistribution in ddY mouse kidney at 0.1 to 0.4 uCi, iv after 30 mins by gamma counting; type: ADME, organism-based; conditions: in vivo, 0.5 h; in short: as §2
Liver [22] = test: Biodistribution in ddY mouse liver at 0.1 to 0.4 uCi, iv after 30 mins by gamma counting; type: ADME, organism-based; conditions: in vivo, 0.5 h; in short: as §2
Brain [23] = test: Biodistribution in ddY mouse brain at 0.1 to 0.4 uCi, iv after 30 mins by gamma counting; type: ADME, organism-based; conditions: in vivo, 0.5 h; in short: as §2
Blood [24] = test: Biodistribution in ddY mouse blood at 0.1 to 0.4 uCi, iv after 30 mins by gamma counting; type: ADME, organism-based; conditions: in vivo, 0.5 h; in short: as §2
Heart [25] = test: Biodistribution in ddY mouse heart at 0.1 to 0.4 uCi, iv after 10 mins by gamma counting; type: ADME, organism-based; conditions: in vivo; in short: as §2
Pancreas [26] = test: Biodistribution in ddY mouse pancreas at 0.1 to 0.4 uCi, iv after 10 mins by gamma counting; type: ADME, organism-based; conditions: in vivo; in short: as §2
Stomach [27] = test: Biodistribution in ddY mouse stomach assessed per organ at 0.1 to 0.4 uCi, iv after 10 mins by gamma counting; type: ADME, organism-based; conditions: in vivo; in short: as §2
Lung [28] = test: Biodistribution in ddY mouse lung at 0.1 to 0.4 uCi, iv after 10 mins by gamma counting; type: ADME, organism-based; conditions: in vivo; in short: as §2
Spleen [29] = test: Biodistribution in ddY mouse spleen at 0.1 to 0.4 uCi, iv after 10 mins by gamma counting; type: ADME, organism-based; conditions: in vivo; in short: as §2
Intestine [30] = test: Biodistribution in ddY mouse intestine at 0.1 to 0.4 uCi, iv after 10 mins by gamma counting; type: ADME, organism-based; conditions: in vivo; in short: as §2
Liver [31] = test: Biodistribution in ddY mouse liver at 0.1 to 0.4 uCi, iv after 10 mins by gamma counting; type: ADME, organism-based; conditions: in vivo; in short: as §2
Kidney [32] = test: Biodistribution in ddY mouse kidney at 0.1 to 0.4 uCi, iv after 10 mins by gamma counting; type: ADME, organism-based; conditions: in vivo; in short: as §2
Brain [33] = test: Biodistribution in ddY mouse brain at 0.1 to 0.4 uCi, iv after 10 mins by gamma counting; type: ADME, organism-based; conditions: in vivo; in short: as §2
Blood [34] = test: Biodistribution in ddY mouse blood at 0.1 to 0.4 uCi, iv after 10 mins by gamma counting; type: ADME, organism-based; conditions: in vivo; in short: as §2
Pancreas [35] = test: Biodistribution in ddY mouse pancreas at 0.1 to 0.4 uCi, iv after 2 mins by gamma counting; type: ADME, organism-based; conditions: in vivo; in short: as §2
Heart [36] = test: Biodistribution in ddY mouse heart at 0.1 to 0.4 uCi, iv after 2 mins by gamma counting; type: ADME, organism-based; conditions: in vivo; in short: as §2
Stomach [37] = test: Biodistribution in ddY mouse stomach assessed per organ at 0.1 to 0.4 uCi, iv after 2 mins by gamma counting; type: ADME, organism-based; conditions: in vivo; in short: as §2
Lung [38] = test: Biodistribution in ddY mouse lung at 0.1 to 0.4 uCi, iv after 2 mins by gamma counting; type: ADME, organism-based; conditions: in vivo; in short: as §2
Intestine [39] = test: Biodistribution in ddY mouse intestine at 0.1 to 0.4 uCi, iv after 2 mins by gamma counting; type: ADME, organism-based; conditions: in vivo; in short: as §2
Spleen [40] = test: Biodistribution in ddY mouse spleen at 0.1 to 0.4 uCi, iv after 2 mins by gamma counting; type: ADME, organism-based; conditions: in vivo; in short: as §2
Kidney [41] = test: Biodistribution in ddY mouse kidney at 0.1 to 0.4 uCi, iv after 2 mins by gamma counting; type: ADME, organism-based; conditions: in vivo; in short: as §2
Liver [42] = test: Biodistribution in ddY mouse liver at 0.1 to 0.4 uCi, iv after 2 mins by gamma counting; type: ADME, organism-based; conditions: in vivo; in short: as §2
Blood [43] = test: Biodistribution in ddY mouse blood at 0.1 to 0.4 uCi, iv after 2 mins by gamma counting; type: ADME, organism-based; conditions: in vivo; in short: as §2
Brain [44] = test: Biodistribution in ddY mouse brain at 0.1 to 0.4 uCi, iv after 2 mins by gamma counting; type: ADME, organism-based; conditions: in vivo; in short: as §2

Activity (Mus musculus [1]): inactive | Activity (Mus musculus [2]): Active | Ki [3]: 353 nM
SMILES: CCN(CC)CCCC(C)Nc1c2ccc(I)cc2nc2ccc(OC)cc12 (centres undefined)

Ratio (Brain [4]): 11.9 | Drug uptake (Heart [5]): 1.1 % ID/g | Drug uptake (Pancreas [6]): 1.1 % ID/g | Drug uptake (Stomach [7]): 4.36 %ID | Drug uptake (Lung [8]): 2.04 % ID/g | Drug uptake (Spleen [9]): 1.24 % ID/g | Drug uptake (Intestine [10]): 20.17 % ID/g | Drug uptake (Kidney [11]): 2.77 % ID/g | Drug uptake (Liver [12]): 5.8 % ID/g | Drug uptake (Brain [13]): 0.37 % ID/g | Drug uptake (Blood [14]): 1.77 % ID/g | Drug uptake (Heart [15]): 1.59 % ID/g | Drug uptake (Pancreas [16]): 1.33 % ID/g | Drug uptake (Stomach [17]): 5.97 %ID | Drug uptake (Lung [18]): 3.28 % ID/g | Drug uptake (Spleen [19]): 1.87 % ID/g | Drug uptake (Intestine [20]): 16.78 % ID/g | Drug uptake (Kidney [21]): 4.41 % ID/g | Drug uptake (Liver [22]): 13.65 % ID/g | Drug uptake (Brain [23]): 0.82 % ID/g | Drug uptake (Blood [24]): 2.59 % ID/g | Drug uptake (Heart [25]): 1.82 % ID/g | Drug uptake (Pancreas [26]): 2.03 % ID/g | Drug uptake (Stomach [27]): 3.51 %ID | Drug uptake (Lung [28]): 3.37 % ID/g | Drug uptake (Spleen [29]): 2.12 % ID/g | Drug uptake (Intestine [30]): 6.41 % ID/g | Drug uptake (Liver [31]): 20.85 % ID/g | Drug uptake (Kidney [32]): 4.69 % ID/g | Drug uptake (Brain [33]): 2.14 % ID/g | Drug uptake (Blood [34]): 2.19 % ID/g | Drug uptake (Pancreas [35]): 5.41 % ID/g | Drug uptake (Heart [36]): 5.83 % ID/g | Drug uptake (Stomach [37]): 1.86 %ID | Drug uptake (Lung [38]): 5.95 % ID/g | Drug uptake (Intestine [39]): 2.59 % ID/g | Drug uptake (Spleen [40]): 3.75 % ID/g | Drug uptake (Kidney [41]): 8.07 % ID/g | Drug uptake (Liver [42]): 18.77 % ID/g | Drug uptake (Blood [43]): 2.14 % ID/g | Drug uptake (Brain [44]): 4.41 % ID/g
SMILES: COc1ccc2nc3cc([125I])ccc3c(OC)c2c1
